Test results: ChEMBL document CHEMBL4689842, “EUbOPEN Chemogenomics Library wave 1” (2021)

Tested on: Fibroblast
Assay: Multiplex assay against human fibroblast
Type: toxicity, cell-based
Summary of the method: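 Live cells were stained at seeding with Hoechst33342, BioTracker Green Microtubule Cytoskeleton Dye, MitoTracker Red and Annexin V Alexa Fluor 680. Following compound addition, they were imaged on a CQ1 microscope at 37°C and 5% CO2 and gated by CellPathfinder machine learning into Hoechst high-intensity objects or normal cells, with normal cells split into healthy, pyknosed or fragmented nuclei and pyknosed cells into mitotic or apoptotic. Tubulin, mitochondrial-mass and membrane-permeability phenotypes are per cents of healthy-nucleus cells.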

[1] = 12 h, 1 µM, compound concentration 1 uM, replicate 1
[2] = 12 h, 1 µM, compound concentration 1 uM, replicate 2
[3] = 12 h, 10 µM, compound concentration 10 uM, replicate 1
[4] = 12 h, 10 µM, compound concentration 10 uM, replicate 2
[5] = 24 h, 1 µM, compound concentration 1 uM, replicate 1
[6] = 24 h, 1 µM, compound concentration 1 uM, replicate 2
[7] = 24 h, 10 µM, compound concentration 10 uM, replicate 1
[8] = 24 h, 10 µM, compound concentration 10 uM, replicate 2
[9] = 48 h, 1 µM, compound concentration 1 uM, replicate 1
[10] = 48 h, 1 µM, compound concentration 1 uM, replicate 2
[11] = 48 h, 10 µM, compound concentration 10 uM, replicate 1
[12] = 48 h, 10 µM, compound concentration 10 uM, replicate 2

CC(C)(C)NC[C@H](O)COc1nsnc1N1CCOCC1 [TIMOLOL]
Population Apoptotic (%) [1]: 71%
Population Fragmented Nuclei (%) [1]: 22%
Population Healthy Nuclei (%) [1]: 51%
Population Hoechst High Intensity Objects (%) [1]: 14%
Population Membrane Permeable-Phenotype (%) [1]: 14%
Population Mitochondria Different-Phenotype (%) [1]: 1%
Population Mitotic Cells (%) [1]: 28%
Population Normal (%) [1]: 85%
Population Pyknosed Nuclei (%) [1]: 25%
Population Tubulin-Different-Phenotype (%) [1]: 25%
Population Apoptotic (%) [2]: 100%
Population Fragmented Nuclei (%) [2]: 5%
Population Healthy Nuclei (%) [2]: 88%
Population Hoechst High Intensity Objects (%) [2]: 8%
Population Membrane Permeable-Phenotype (%) [2]: 8%
Population Mitochondria Different-Phenotype (%) [2]: 11%
Population Mitotic Cells (%) [2]: 0%
Population Normal (%) [2]: 92%
Population Pyknosed Nuclei (%) [2]: 5%
Population Tubulin-Different-Phenotype (%) [2]: 18%
Population Apoptotic (%) [3]: 60%
Population Fragmented Nuclei (%) [3]: 28%
Population Healthy Nuclei (%) [3]: 40%
Population Hoechst High Intensity Objects (%) [3]: 14%
Population Membrane Permeable-Phenotype (%) [3]: 33%
Population Mitochondria Different-Phenotype (%) [3]: 0%
Population Mitotic Cells (%) [3]: 39%
Population Normal (%) [3]: 85%
Population Pyknosed Nuclei (%) [3]: 31%
Population Tubulin-Different-Phenotype (%) [3]: 47%
Total Cell Count [3]: 105
Population Apoptotic (%) [4]: 33%
Population Fragmented Nuclei (%) [4]: 8%
Population Healthy Nuclei (%) [4]: 79%
Population Hoechst High Intensity Objects (%) [4]: 3%
Population Membrane Permeable-Phenotype (%) [4]: 4%
Population Mitochondria Different-Phenotype (%) [4]: 7%
Population Mitotic Cells (%) [4]: 66%
Population Normal (%) [4]: 96%
Population Pyknosed Nuclei (%) [4]: 11%
Population Tubulin-Different-Phenotype (%) [4]: 4%
Population Apoptotic (%) [5]: 60%
Population Fragmented Nuclei (%) [5]: 19%
Population Healthy Nuclei (%) [5]: 53%
Population Hoechst High Intensity Objects (%) [5]: 12%
Population Membrane Permeable-Phenotype (%) [5]: 26%
Population Mitochondria Different-Phenotype (%) [5]: 0%
Population Mitotic Cells (%) [5]: 39%
Population Normal (%) [5]: 87%
Population Pyknosed Nuclei (%) [5]: 27%
Population Tubulin-Different-Phenotype (%) [5]: 30%
Population Apoptotic (%) [6]: 50%
Population Fragmented Nuclei (%) [6]: 11%
Population Healthy Nuclei (%) [6]: 81%
Population Hoechst High Intensity Objects (%) [6]: 5%
Population Membrane Permeable-Phenotype (%) [6]: 2%
Population Mitochondria Different-Phenotype (%) [6]: 18%
Population Mitotic Cells (%) [6]: 50%
Population Normal (%) [6]: 94%
Population Pyknosed Nuclei (%) [6]: 6%
Population Tubulin-Different-Phenotype (%) [6]: 21%
Population Apoptotic (%) [7]: 65%
Population Fragmented Nuclei (%) [7]: 22%
Population Healthy Nuclei (%) [7]: 49%
Population Hoechst High Intensity Objects (%) [7]: 16%
Population Membrane Permeable-Phenotype (%) [7]: 58%
Population Mitochondria Different-Phenotype (%) [7]: 2%
Population Mitotic Cells (%) [7]: 34%
Population Normal (%) [7]: 83%
Population Pyknosed Nuclei (%) [7]: 27%
Population Tubulin-Different-Phenotype (%) [7]: 58%
Total Cell Count [7]: 99
Population Apoptotic (%) [8]: 41%
Population Fragmented Nuclei (%) [8]: 7%
Population Healthy Nuclei (%) [8]: 81%
Population Hoechst High Intensity Objects (%) [8]: 2%
Population Membrane Permeable-Phenotype (%) [8]: 3%
Population Mitochondria Different-Phenotype (%) [8]: 5%
Population Mitotic Cells (%) [8]: 58%
Population Normal (%) [8]: 97%
Population Pyknosed Nuclei (%) [8]: 11%
Population Tubulin-Different-Phenotype (%) [8]: 4%
Population Apoptotic (%) [9]: 64%
Population Fragmented Nuclei (%) [9]: 29%
Population Healthy Nuclei (%) [9]: 53%
Population Hoechst High Intensity Objects (%) [9]: 10%
Population Membrane Permeable-Phenotype (%) [9]: 22%
Population Mitochondria Different-Phenotype (%) [9]: 2%
Population Mitotic Cells (%) [9]: 35%
Population Normal (%) [9]: 89%
Population Pyknosed Nuclei (%) [9]: 16%
Population Tubulin-Different-Phenotype (%) [9]: 34%
Population Apoptotic (%) [10]: 33%
Population Fragmented Nuclei (%) [10]: 12%
Population Healthy Nuclei (%) [10]: 84%
Population Hoechst High Intensity Objects (%) [10]: 15%
Population Membrane Permeable-Phenotype (%) [10]: 14%
Population Mitochondria Different-Phenotype (%) [10]: 1%
Population Mitotic Cells (%) [10]: 66%
Population Normal (%) [10]: 84%
Population Pyknosed Nuclei (%) [10]: 3%
Population Tubulin-Different-Phenotype (%) [10]: 23%
Total Cell Count [10]: 106
Population Apoptotic (%) [11]: 47%
Population Fragmented Nuclei (%) [11]: 34%
Population Healthy Nuclei (%) [11]: 45%
Population Hoechst High Intensity Objects (%) [11]: 16%
Population Membrane Permeable-Phenotype (%) [11]: 51%
Population Mitochondria Different-Phenotype (%) [11]: 0%
Population Mitotic Cells (%) [11]: 52%
Population Normal (%) [11]: 83%
Population Pyknosed Nuclei (%) [11]: 19%
Population Tubulin-Different-Phenotype (%) [11]: 42%
Total Cell Count [11]: 118
Population Apoptotic (%) [12]: 33%
Population Fragmented Nuclei (%) [12]: 16%
Population Healthy Nuclei (%) [12]: 77%
Population Hoechst High Intensity Objects (%) [12]: 9%
Population Membrane Permeable-Phenotype (%) [12]: 8%
Population Mitochondria Different-Phenotype (%) [12]: 2%
Population Mitotic Cells (%) [12]: 66%
Population Normal (%) [12]: 90%
Population Pyknosed Nuclei (%) [12]: 5%
Population Tubulin-Different-Phenotype (%) [12]: 29%
